Data set [1] deals with T1, 17-beta-hydroxysteroid dehydrogenase type 1 (Homo sapiens, UniProt P14061).
T1 sequence (P14061 whole entry): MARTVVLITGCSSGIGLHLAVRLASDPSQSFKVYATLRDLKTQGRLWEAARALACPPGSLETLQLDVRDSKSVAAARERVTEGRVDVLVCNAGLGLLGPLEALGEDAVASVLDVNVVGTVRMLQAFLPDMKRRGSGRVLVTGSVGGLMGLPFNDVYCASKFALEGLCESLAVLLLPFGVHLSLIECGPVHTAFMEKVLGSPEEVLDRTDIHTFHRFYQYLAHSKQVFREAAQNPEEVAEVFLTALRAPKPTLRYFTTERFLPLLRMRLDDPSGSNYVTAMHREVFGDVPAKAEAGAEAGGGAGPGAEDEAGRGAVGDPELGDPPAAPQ
The data set is described as follows: Inhibition of human placental 17beta-HSD1 using estrone substrate. Put shortly: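 Cytosolic fraction of human placenta incubated at 37 °C with NADH (500 µM) and inhibitor in 50 mM phosphate buffer, 20% glycerol, 1 mM EDTA, DMSO 1% final. Started with unlabelled plus [3H]-E1 (500 nM final); stopped after 10 min with HgCl2, extracted into diethylether. E1/E2 separated by HPLC with radio detection.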

The target in data set [2] is T2, 17-beta-hydroxysteroid dehydrogenase type 2 (Homo sapiens, UniProt P37059).
T2 sequence (P37059 whole entry): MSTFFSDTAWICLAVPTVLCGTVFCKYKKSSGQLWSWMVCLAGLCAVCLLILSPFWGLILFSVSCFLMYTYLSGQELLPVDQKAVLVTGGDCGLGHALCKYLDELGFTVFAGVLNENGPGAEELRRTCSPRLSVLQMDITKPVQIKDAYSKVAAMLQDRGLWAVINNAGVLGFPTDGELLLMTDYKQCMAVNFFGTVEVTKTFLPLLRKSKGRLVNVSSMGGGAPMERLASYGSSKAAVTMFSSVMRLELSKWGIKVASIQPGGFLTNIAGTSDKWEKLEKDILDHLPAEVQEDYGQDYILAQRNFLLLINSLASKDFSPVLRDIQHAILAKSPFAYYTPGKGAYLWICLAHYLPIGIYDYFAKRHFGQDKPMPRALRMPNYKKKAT
The data set is described as follows: Inhibition of human placental 17beta-HSD2 using 17-beta-estradiol substrate. The method, boiled down:
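Human placental microsomal fraction incubated 20 min at 37 °C with NAD+ (1500 µM), test compound and unlabelled plus [3H]-E2 (500 nM final). Extraction and HPLC with radio detection as for 17β-HSD1. Conversion = AUC(E1)/[AUC(E1)+AUC(E2)] × 100.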

The species named for the next data set is Homo sapiens. Briefly: Selectivity ratio of IC50 for human 17beta-HSD2 to IC50 for human 17beta-HSD1. Put shortly:
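Selectivity factor computed as IC50 for placental microsomal 17β-HSD2 (E2 500 nM, NAD+ 1500 µM) divided by IC50 for placental cytosolic 17β-HSD1 (E1 500 nM, NADH 500 µM).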

For data set [3], the target named is T3, Estrogen receptor (Homo sapiens) (UniProt P03372).
T3 sequence (whole entry): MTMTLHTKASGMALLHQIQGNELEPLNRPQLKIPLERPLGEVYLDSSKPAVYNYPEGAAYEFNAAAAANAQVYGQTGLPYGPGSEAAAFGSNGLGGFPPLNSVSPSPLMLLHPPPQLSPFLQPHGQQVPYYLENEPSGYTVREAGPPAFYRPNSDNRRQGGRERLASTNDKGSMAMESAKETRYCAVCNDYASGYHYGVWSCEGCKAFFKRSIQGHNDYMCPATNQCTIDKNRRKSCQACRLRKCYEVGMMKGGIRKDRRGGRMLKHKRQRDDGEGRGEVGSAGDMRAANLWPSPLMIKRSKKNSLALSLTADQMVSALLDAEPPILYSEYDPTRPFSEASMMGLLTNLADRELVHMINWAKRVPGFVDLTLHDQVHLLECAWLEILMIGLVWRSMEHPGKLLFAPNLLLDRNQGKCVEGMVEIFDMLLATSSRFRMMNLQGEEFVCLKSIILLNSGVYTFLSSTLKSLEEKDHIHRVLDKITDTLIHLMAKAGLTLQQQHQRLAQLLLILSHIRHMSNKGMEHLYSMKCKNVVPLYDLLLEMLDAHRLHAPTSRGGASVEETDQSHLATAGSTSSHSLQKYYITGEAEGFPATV
The data set is described as follows: Displacement of [2,4,6,7-3H]17beta-estradiol from human recombinant ERalpha receptor relative to 17-beta-estradiol. The method, boiled down:
(§1)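 ERα or ERβ (0.25 pmol) incubated with [2,4,6,7-3H]-E2 (10 nM) and test compound, 1 h, room temperature, 5% DMSO final. Non-specific binding with diethylstilbestrol (10 µM). Bound complexes captured on hydroxyapatite, washed, resuspended in ethanol and counted by liquid scintillation. RBA derived from inhibitor and E2 concentrations displacing 50% of bound labelled E2.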

Data set [4] has as its target Estrogen receptor beta (Homo sapiens) (UniProt Q92731). Briefly: Displacement of [2,4,6,7-3H]17beta-estradiol from human recombinant ERbeta receptor relative to 17-beta-estradiol. Put shortly:
as §1

Another data set deals with T47D. The data set is described as follows: Estrogenic effect in human T47D cells assessed as stimulation of cell proliferation at 100 nM by MTT assay. It is filed as functional, cell-based. The method, boiled down: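 T-47D cells grown 48 h in phenol red-free RPMI 1640 with 5% DCC-FCS, then treated with compound at 100 nM final (ethanol 1% final). E2 0.1 nM as positive control, ethanol as negative control. Medium and additives renewed every 2–3 days; after 8 days MTT reduction read at 590 nm. Stimulation = (proliferation relative to control set at 1, minus 1) × 100%.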
In general terms: Formazan colour is commonly taken as a measure of viable cells.

The target in data set [5] is T1, 17-beta-hydroxysteroid dehydrogenase type 1. Briefly: Inhibition of 17-beta-HSD1-mediated 17-beta-estradiol formation in human T47D cells. It is filed as cell-based. The method, boiled down:
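T47D cells, which express both 17β-HSD1 and 17β-HSD2, were kept in RPMI 1640 with 10% FCS at 37 °C, 5% CO₂. They were seeded in DMEM with FCS, then after 24 h switched to serum-free DMEM. Test compound was added in DMSO (1% final) and pre-incubated 30 min. Unlabelled plus [³H]-E1 (50 nM final) was added for 2.5 h. Steroids were extracted with ether, and E2 formed was quantified by HPLC with radiodetection.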

Data set [6] in a line: Apparent permeability across human Caco-2 cells. It is filed as ADME, cell-based. Put shortly:
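Caco-2 monolayers cultured 10 days at higher seeding density; cassette dosing with four reference compounds; donor concentration 50 µM in 0.2 M MES pH 6.5 with 1% ethanol or DMSO. Acceptor sampled at 0, 60, 120, 180 min, donor at 0 and 180 min; LC/MS/MS analysis; triplicate runs; monolayer integrity by TEER and lucifer yellow.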

The values below come from ChEMBL document CHEMBL1150770, “Design, synthesis and biological evaluation of bis(hydroxyphenyl) azoles as potent and selective non-steroidal inhibitors of 17beta-hydroxysteroid dehydrogenase type 1 (17beta-HSD1) for the treatment of estrogen-dependent diseases” (Bioorg Med Chem, 2008).

SMILES strings stand for the structures. Calls of active or inactive are those of the source. The rule behind the calls is not given here.

In general, IC50 refers to the concentration needed to halve the response being measured. Usually Papp stands for the rate of passage across a membrane or cell layer, normalised by area and donor concentration.

Estrogen receptor beta (Homo sapiens), sequence (Q92731 whole entry): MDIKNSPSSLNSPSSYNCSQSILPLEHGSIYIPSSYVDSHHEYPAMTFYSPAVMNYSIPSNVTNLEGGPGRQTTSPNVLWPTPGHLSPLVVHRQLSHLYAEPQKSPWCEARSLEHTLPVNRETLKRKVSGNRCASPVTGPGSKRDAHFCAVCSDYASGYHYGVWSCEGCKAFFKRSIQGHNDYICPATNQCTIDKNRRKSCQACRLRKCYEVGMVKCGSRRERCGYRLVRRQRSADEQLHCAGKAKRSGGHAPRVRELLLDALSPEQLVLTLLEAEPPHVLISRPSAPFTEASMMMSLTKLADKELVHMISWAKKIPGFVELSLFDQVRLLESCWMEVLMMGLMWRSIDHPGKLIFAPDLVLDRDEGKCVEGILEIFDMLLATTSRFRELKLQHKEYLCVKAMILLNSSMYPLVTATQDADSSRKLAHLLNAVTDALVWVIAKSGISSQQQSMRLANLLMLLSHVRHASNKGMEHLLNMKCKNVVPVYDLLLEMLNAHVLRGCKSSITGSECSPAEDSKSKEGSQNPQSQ

As for `Oc1ccc(-c2cnc(-c3cccc(O)c3)o2)cc1`, the IC50 in data set [1] was determined as 0.31 µM; in data set [2] it was 17.5 µM; in data set [5] it was 0.38 µM. The Ratio IC50 in the data set listed under Homo sapiens worked out at 56. In addition, the values for the RBA in data set [3] and in data set [4] were 0.01% and 0.5%, respectively. The result in the data set with T47D was inactive. The Papp in data set [6] turned out to be 7.9 ×10⁻⁶ cm/s.
Take `Oc1ccc(-n2cc(-c3cccc(O)c3)nn2)cc1`: the half-inhibitory concentration (IC50) came to 1.32 µM in data set [1] and 8.12 µM in data set [2]. For the same compound, the Ratio IC50 in the data set listed under Homo sapiens stood at 6. Also, the RBA in data set [3] and in data set [4] was less than 0.01% each time.
Regarding `Oc1ccc(-c2coc(-c3cccc(O)c3)n2)cc1`, the results for the IC50 in data set [1] and in data set [2] were 1.85 µM and 0.25 µM, respectively. Moreover, the Ratio IC50 in the data set filed under Homo sapiens is 0.1. Also, the RBA in data set [3] and in data set [4] was 0.01% throughout.
For `Oc1ccc(-c2cc(-c3cccc(O)c3)on2)cc1`, the IC50 in data set [1] was found to be 1.61 µM; in data set [2], 0.27 µM. The Ratio IC50 in the data set filed under Homo sapiens worked out at 0.2. Moreover, the figures for the RBA in data set [3] and in data set [4] were 0.01% and less than 0.01%, respectively.
The corresponding values for `Oc1ccc(-c2cn(-c3cccc(O)c3)nn2)cc1` are 0.84 µM, 7.28 µM, 9, 0.01% and 0.01%.
